# Results: ChEMBL document CHEMBL3352028, “SAR studies on tetrahydroisoquinoline derivatives: the role of flexibility and bioisosterism to raise potency and selectivity toward P-glycoprotein” (J Med Chem, 2014)
# pEC50: −log10 of the molar value.
# Experiments:
# [1] = biological target: Multidrug resistance-associated protein 1 (Homo sapiens, UniProt P33527); test: Inhibition of MRP1 (unknown origin) over-expressed in MDCK cells assessed as calcein accumulation incubated for 30 mins prior to Calcein-AM addition measured after 30 mins by fluorescence assay; type: cell-based; conditions: for EC50: mdck; for pEC50: read-out: EC50
# Summary of the method: (§1)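 MDCK-MDR1 or MDCK-MRP1 cells at 50 000 cells/well, confluent overnight. Compounds in culture medium for 30 min at 37 °C, then Calcein-AM added (2.5 μM final) for a further 30 min. Washed three times with ice-cold PBS, fluorescence read at ex 485, em 535 nm. Percent increase over untreated basal level fitted against log dose to give EC50.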
# [2] = Efflux ratio of apparent permeability from basolateral to apical side over apical to basolateral side in human Caco2 cells at 100 uM after 120 mins by UV-Vis spectrophotometry; type: ADME, cell-based; conditions: Caco-2
# Summary of the method: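 Caco-2 cells seeded at 10 000 cells/well and grown 21 days, medium changed every 48 h for 6 days then daily; TEER checked before and after, generally >1000 Ω. Monolayers preincubated twice in HBSS (pH 7.4) 30 min at 37 °C. Drug at 100 μM in HBSS on apical or basolateral side, 120 min at 37 °C. Both sides sampled, drug quantified by UV-vis against a calibration curve. Papp computed from acceptor concentration, volume, membrane area (0.11 cm2) and time (7200 s). Ratio taken as B→A over A→B.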
# [3] = biological target: ATP-dependent translocase ABCB1 (Homo sapiens, UniProt P08183); test: Inhibition of MDR1 (unknown origin) over-expressed in MDCK cells assessed as calcein accumulation incubated for 30 mins prior to Calcein-AM addition measured after 30 mins by fluorescence assay; type: cell-based; conditions: for pEC50: read-out: EC50; summary of the method: as §1
# [4] = biological target: T1, Broad substrate specificity ATP-binding cassette transporter ABCG2 (Homo sapiens, UniProt Q9UNQ0); test: Inhibition of BCRP (unknown origin) over-expressed in MDCK cells assessed as Hoechst 33342 accumulation incubated for 30 mins prior to Hoechst 33342 addition measured after 30 mins by fluorescence assay; type: cell-based; conditions: 0.5 h
# T1 sequence (Q9UNQ0 whole entry): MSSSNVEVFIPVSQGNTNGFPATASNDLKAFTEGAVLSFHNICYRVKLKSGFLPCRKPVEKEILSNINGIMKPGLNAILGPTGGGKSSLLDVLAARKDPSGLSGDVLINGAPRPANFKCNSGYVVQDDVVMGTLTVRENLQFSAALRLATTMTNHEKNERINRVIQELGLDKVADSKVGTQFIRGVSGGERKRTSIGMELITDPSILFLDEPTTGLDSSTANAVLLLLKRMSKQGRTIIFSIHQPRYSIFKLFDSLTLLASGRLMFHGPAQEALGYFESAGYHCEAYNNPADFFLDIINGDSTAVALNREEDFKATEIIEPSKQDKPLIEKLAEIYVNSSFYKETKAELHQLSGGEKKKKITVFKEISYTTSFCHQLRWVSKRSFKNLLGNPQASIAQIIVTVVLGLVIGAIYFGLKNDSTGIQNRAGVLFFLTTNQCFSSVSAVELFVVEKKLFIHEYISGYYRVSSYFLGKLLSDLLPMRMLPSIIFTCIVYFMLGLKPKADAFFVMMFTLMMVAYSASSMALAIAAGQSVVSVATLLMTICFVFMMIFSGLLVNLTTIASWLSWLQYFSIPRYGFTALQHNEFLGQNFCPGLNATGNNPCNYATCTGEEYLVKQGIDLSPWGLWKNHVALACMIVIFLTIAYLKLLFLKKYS
# Summary of the method: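 MDCK-BCRP cells at 30 000 cells/well, confluent overnight. Compounds in culture medium for 30 min at 37 °C, then Hoechst 33342 added (8 μM final) for 30 min. Cells fixed 20 min in 4% PFA protected from light, washed three times with ice-cold PBS, fluorescence read at ex 340/35, em 485/20 nm. Increase over untreated basal level fitted against log dose to give EC50.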
# ATP-dependent translocase ABCB1, sequence (P08183 whole entry): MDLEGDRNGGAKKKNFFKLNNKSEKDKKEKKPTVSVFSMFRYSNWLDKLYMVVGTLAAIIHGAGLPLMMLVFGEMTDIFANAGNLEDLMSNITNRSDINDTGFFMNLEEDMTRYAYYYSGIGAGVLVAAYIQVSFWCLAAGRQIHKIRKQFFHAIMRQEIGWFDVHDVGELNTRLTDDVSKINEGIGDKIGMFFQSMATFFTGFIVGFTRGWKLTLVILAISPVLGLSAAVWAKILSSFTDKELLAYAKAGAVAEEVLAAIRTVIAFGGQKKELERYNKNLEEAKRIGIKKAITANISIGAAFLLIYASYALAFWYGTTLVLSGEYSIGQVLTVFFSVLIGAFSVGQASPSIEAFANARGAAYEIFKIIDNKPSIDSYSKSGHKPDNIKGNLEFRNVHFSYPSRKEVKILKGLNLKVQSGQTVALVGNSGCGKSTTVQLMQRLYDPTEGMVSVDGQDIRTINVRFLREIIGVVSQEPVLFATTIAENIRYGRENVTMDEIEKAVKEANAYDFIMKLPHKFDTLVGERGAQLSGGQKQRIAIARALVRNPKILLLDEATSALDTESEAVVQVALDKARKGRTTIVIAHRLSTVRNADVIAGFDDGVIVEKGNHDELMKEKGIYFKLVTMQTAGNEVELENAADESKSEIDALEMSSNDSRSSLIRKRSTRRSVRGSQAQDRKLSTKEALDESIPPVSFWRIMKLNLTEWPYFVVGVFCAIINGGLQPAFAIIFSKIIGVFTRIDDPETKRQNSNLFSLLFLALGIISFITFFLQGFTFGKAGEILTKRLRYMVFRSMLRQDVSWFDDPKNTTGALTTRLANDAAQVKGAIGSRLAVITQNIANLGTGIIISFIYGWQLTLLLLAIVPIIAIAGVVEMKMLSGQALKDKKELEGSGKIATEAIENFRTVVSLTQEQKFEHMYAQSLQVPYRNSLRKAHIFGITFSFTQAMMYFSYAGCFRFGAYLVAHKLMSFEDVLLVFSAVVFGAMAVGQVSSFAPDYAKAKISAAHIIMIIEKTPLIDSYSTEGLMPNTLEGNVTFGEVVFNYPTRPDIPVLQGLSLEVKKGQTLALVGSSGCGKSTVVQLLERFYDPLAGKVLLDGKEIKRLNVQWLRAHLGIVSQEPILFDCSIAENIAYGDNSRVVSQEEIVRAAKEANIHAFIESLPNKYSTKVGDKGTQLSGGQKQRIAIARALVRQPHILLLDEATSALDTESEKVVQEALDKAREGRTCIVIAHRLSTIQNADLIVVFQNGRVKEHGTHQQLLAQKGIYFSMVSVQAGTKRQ
# Multidrug resistance-associated protein 1, sequence (P33527 whole entry): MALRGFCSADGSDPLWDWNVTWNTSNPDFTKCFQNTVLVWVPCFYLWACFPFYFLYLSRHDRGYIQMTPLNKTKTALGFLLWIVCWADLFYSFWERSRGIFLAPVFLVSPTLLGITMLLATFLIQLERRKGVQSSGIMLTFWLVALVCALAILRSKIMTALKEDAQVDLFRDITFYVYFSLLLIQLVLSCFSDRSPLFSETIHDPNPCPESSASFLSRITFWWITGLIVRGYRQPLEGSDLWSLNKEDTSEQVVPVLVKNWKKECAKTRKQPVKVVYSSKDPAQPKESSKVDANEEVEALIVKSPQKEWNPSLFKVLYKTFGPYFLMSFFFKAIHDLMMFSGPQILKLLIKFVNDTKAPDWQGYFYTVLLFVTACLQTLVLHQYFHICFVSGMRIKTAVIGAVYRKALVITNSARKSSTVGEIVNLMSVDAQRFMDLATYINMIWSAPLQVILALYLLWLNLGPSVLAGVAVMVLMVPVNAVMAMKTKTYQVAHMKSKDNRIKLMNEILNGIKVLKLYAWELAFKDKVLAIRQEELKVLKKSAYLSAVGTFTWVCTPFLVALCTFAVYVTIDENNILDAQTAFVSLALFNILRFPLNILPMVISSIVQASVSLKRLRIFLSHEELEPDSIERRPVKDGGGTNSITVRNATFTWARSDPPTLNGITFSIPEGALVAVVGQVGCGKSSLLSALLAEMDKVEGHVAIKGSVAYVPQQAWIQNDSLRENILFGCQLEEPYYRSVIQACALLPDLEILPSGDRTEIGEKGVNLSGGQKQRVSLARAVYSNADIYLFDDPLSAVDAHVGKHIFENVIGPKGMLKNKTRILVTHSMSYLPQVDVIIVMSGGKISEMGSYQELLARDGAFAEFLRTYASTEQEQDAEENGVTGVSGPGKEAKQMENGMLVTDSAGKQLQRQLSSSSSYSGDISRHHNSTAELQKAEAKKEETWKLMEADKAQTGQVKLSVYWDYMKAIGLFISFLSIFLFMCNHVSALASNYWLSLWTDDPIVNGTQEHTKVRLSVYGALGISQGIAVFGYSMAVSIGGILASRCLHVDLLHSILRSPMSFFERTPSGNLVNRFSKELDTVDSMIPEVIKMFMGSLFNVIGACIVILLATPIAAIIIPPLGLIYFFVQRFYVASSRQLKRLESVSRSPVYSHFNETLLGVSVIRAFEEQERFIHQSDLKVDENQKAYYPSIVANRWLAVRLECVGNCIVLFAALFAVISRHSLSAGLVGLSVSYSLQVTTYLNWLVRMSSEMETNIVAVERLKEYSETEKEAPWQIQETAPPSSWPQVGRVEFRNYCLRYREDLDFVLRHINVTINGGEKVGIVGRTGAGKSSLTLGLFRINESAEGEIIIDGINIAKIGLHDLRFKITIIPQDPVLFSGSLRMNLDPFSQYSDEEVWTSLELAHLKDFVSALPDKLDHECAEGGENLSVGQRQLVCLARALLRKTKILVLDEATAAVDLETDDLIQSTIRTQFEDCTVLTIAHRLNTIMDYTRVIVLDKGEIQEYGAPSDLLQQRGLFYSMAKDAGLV
SMILES,EC50 [1],"efflux ratio at 2 h, 100 µM [2]",pEC50 [3],inhibition (INH) [4],pEC50 [1],EC50 ([3]; mdck)
COc1cc2c(cc1OC)CN(CCCC1CCCc3c(OC)cccc31)CC2 (stereo not drawn),Not Active,4.4,,,,
COc1cc2c(cc1OC)CN(Cc1ccc(-c3ccc(O)cc3)cc1)CC2,,,5.03,,,
COc1ccc(-c2ccc(CN3CCc4cc(OC)c(OC)cc4C3)cc2)cc1,Not Active,4.4,,,,
COc1ccc(-c2ccc3c(c2)C=C(CC(=O)N2CCc4cc(OC)c(OC)cc4C2)CO3)cc1,Not Active,3.2,5.24,Not Active,,
COc1ccc(-c2ccc(C(=O)N3CCc4cc(OC)c(OC)cc4C3)o2)cc1,Not Active,5.2,6.04,Not Active,,
COc1cc2c(cc1OC)CN(C(=O)c1ccc(-c3ccc(O)cc3)o1)CC2,Not Active,4.5,5.19,Not Active,,
COc1ccc(-c2ccc(CN3CCc4cc(OC)c(OC)cc4C3)o2)cc1,Not Active,3.7,5.37,Not Active,,
COc1cc2c(cc1OC)CN(Cc1ccc(-c3ccc(O)cc3)o1)CC2,Not Active,5.7,5.09,Not Active,,
COc1ccc(-c2ccc(CC(=O)N3CCc4cc(OC)c(OC)cc4C3)cc2)cc1,,3.9,6.10,Not Active,5.00,
COc1ccc(-c2ccc(CCN3CCc4cc(OC)c(OC)cc4C3)cc2)cc1,Not Active,38,6.24,Not Active,,
COc1cc2c(cc1OC)CN(CCc1ccc(-c3ccc(F)cc3)cc1)CC2,Not Active,3.8,5.70,Not Active,,
COc1cc2c(cc1OC)CN(Cc1ccc(-c3ccc(F)cc3)cc1)CC2,Not Active,3.8,5.31,Not Active,,
COc1ccc(-c2ccc(OCCCN3CCc4cc(OC)c(OC)cc4C3)cc2)cc1,Not Active,7.9,5.89,Not Active,,
COc1ccc(-c2ccc(OCCN3CCc4cc(OC)c(OC)cc4C3)cc2)cc1,Not Active,47,6.03,Not Active,,
COc1ccc(-c2ccc(NCCCN3CCc4cc(OC)c(OC)cc4C3)cc2)cc1,Not Active,2.2,5.74,Not Active,,
COc1cc2c(cc1OC)CN(CCCCOc1ccc(-c3ccc(O)cc3)cc1)CC2,Not Active,1.5,,Not Active,,Not Active
COc1ccc(-c2ccc(OCCCCN3CCc4cc(OC)c(OC)cc4C3)cc2)cc1,Not Active,6.6,8.40,Not Active,,
COc1ccc(-c2ccc3c(c2)C=C(CCN2CCc4cc(OC)c(OC)cc4C2)CO3)cc1,Not Active,4.9,5.92,Not Active,,
COc1cc2c(cc1OC)CN(CCc1ccccc1-c1cccc(O)c1)CC2,Not Active,3.2,6.64,Not Active,,
COc1cccc(-c2ccccc2CCN2CCc3cc(OC)c(OC)cc3C2)c1,,4.1,7.16,Not Active,4.64,
